Test results as given in ChEMBL document CHEMBL2346534, “Design, synthesis and in vitro anti-proliferative activity of 4,6-quinazolinediamines as potent EGFR-TK inhibitors” (Eur J Med Chem, 2013).

Experiments:
UO-31 = assay: Cytotoxicity against human UO31 cells assessed as cell growth at 10^-5 M after 48 hrs by SRB assay; type: functional; conditions: UO-31, 48 h, read-out: Activity
In short: (§1)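 NCI primary single-dose screen at 10^-5 M. Cells grown in RPMI 1640 with 5% FBS and 2 mM L-glutamine, given 24 h before drug addition, then 48 h exposure at 37 °C, 5% CO2. Cells TCA-fixed, stained with SRB, read at 515 nm. Reported as percent growth of treated cells relative to untreated controls.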

HCT-15 = assay: Cytotoxicity against human HCT15 cells assessed as cell growth at 10^-5 M after 48 hrs by SRB assay; type: functional; conditions: HCT-15, 48 h, read-out: Activity
In short: (§2)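 NCI 60 single-dose screen at 10^-5 M. Cells in RPMI 1640 with 5% FBS and 2 mM L-glutamine, preincubated 24 h at 37 °C/5% CO2. Drug from DMSO stock, then 48 h exposure. TCA fixation, SRB staining, absorbance at 515 nm. Result given as percent growth of treated cells relative to untreated control.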

[1] = Cytotoxicity against human NCI-ADR-RES cells assessed as cell growth at 10^-5 M after 48 hrs by SRB assay; type: functional; conditions: read-out: Activity
In short: (§3)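 NCI 60-panel single-dose primary screen at 10^-5 M. Cells are grown in RPMI 1640 with 5% FBS and 2 mM L-glutamine and preincubated 24 h at 37 °C. Drug exposure is 48 h. Cells are TCA-fixed, stained with SRB and absorbance is read at 515 nm. Results are reported as percent growth of treated cells versus untreated controls, corrected using time-zero plates.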

786-0 = assay: Cytotoxicity against human 786-0 cells assessed as cell growth at 10^-5 M after 48 hrs by SRB assay; type: functional; conditions: 786-0, 48 h, read-out: Activity; in short: as §2
MOLT-4 = assay: Cytotoxicity against human MOLT4 cells assessed as cell growth at 10^-5 M after 48 hrs by SRB assay; type: functional; conditions: MOLT-4, 48 h, read-out: Activity; in short: as §3
SN12C = assay: Cytotoxicity against human SN12C cells assessed as cell growth at 10^-5 M after 48 hrs by SRB assay; type: functional; conditions: read-out: Activity; in short: as §3
HOP-62 = assay: Cytotoxicity against human HOP62 cells assessed as cell growth at 10^-5 M after 48 hrs by SRB assay; type: functional; conditions: HOP-62, 48 h, read-out: Activity; in short: as §2
[2] = molecular target: Epidermal growth factor receptor (Homo sapiens, UniProt P00533); conditions: at 10 µM;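 note: EGFR tyrosine kinase activity on a poly(Glu,Tyr) substrate, read out by Kinase-Glo Plus luminescence after a 40 min reaction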
Sequence of Epidermal growth factor receptor (P00533 whole entry): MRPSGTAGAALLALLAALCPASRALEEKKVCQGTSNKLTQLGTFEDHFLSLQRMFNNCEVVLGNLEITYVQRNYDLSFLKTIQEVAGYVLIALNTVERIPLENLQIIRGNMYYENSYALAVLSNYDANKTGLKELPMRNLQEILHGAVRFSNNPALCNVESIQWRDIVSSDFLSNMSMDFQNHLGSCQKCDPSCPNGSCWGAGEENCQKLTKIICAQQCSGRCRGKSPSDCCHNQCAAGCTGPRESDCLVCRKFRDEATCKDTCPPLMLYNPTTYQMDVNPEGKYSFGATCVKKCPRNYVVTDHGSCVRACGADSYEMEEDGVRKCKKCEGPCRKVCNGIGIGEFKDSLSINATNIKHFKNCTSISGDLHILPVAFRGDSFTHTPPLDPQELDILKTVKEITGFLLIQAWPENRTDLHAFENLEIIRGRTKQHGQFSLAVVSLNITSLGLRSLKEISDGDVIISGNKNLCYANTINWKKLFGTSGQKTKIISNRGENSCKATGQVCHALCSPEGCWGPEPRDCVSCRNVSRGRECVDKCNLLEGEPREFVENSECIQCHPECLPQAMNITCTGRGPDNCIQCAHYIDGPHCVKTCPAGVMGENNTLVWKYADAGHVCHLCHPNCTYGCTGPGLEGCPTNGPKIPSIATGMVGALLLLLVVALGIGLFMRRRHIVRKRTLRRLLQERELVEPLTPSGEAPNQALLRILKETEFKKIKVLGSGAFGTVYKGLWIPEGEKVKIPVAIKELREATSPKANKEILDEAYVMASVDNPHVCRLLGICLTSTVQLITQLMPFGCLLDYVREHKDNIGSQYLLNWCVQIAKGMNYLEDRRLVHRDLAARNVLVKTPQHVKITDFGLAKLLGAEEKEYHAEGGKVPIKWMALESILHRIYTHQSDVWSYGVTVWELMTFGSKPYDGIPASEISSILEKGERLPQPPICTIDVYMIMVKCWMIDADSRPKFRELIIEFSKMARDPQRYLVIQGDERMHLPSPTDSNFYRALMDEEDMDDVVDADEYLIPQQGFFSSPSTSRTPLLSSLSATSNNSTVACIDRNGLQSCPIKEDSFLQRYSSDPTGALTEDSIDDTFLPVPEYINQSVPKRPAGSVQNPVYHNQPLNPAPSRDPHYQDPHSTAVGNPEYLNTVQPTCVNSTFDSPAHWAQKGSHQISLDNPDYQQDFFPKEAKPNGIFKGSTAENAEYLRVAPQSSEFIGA

SNB-75 = assay: Cytotoxicity against human SNB75 cells assessed as cell growth at 10^-5 M after 48 hrs by SRB assay; type: functional; conditions: SNB-75, 48 h, read-out: Activity; in short: as §3
OVCAR-4 = assay: Cytotoxicity against human OVCAR4 cells assessed as cell growth at 10^-5 M after 48 hrs by SRB assay; type: functional; conditions: OVCAR-4, 48 h, read-out: Activity; in short: as §3
T47D = assay: Cytotoxicity against human T47D cells assessed as cell growth at 10^-5 M after 48 hrs by SRB assay; type: functional; conditions: read-out: Activity; in short: as §1
ACHN = assay: Cytotoxicity against human ACHN cells assessed as cell growth at 10^-5 M after 48 hrs by SRB assay; type: functional; conditions: read-out: Activity; in short: as §2
OVCAR-3 = assay: Cytotoxicity against human OVCAR3 cells assessed as cell growth at 10^-5 M after 48 hrs by SRB assay; type: functional; conditions: OVCAR-3, 48 h, read-out: Activity; in short: as §3
KM12 = assay: Cytotoxicity against human KM12 cells assessed as cell growth at 10^-5 M after 48 hrs by SRB assay; type: functional; conditions: KM12, 48 h, read-out: Activity; in short: as §2
CCRF-CEM = assay: Cytotoxicity against human CCRF-CEM cells assessed as cell growth at 10^-5 M after 48 hrs by SRB assay; type: functional; conditions: read-out: Activity; in short: as §2
SF-268 = assay: Cytotoxicity against human SF268 cells assessed as cell growth at 10^-5 M after 48 hrs by SRB assay; type: functional; conditions: SF-268, 48 h, read-out: Activity; in short: as §3
CAKI-1 = assay: Cytotoxicity against human Caki1 cells assessed as cell growth at 10^-5 M after 48 hrs by SRB assay; type: functional; conditions: CAKI-1, 48 h, read-out: Activity; in short: as §2
MDA-MB-231 = assay: Cytotoxicity against human MDA-MB-231 cells assessed as cell growth at 10^-5 M after 48 hrs by SRB assay; type: functional; conditions: MDA-MB-231, 48 h, read-out: Activity; in short: as §2
LOX IMVI = assay: Cytotoxicity against human LOXIMVI cells assessed as cell growth at 10^-5 M after 48 hrs by SRB assay; type: functional; conditions: read-out: Activity; in short: as §2
SK-OV-3 = assay: Cytotoxicity against human SKOV3 cells assessed as cell growth at 10^-5 M after 48 hrs by SRB assay; type: functional; conditions: SK-OV-3, 48 h, read-out: Activity; in short: as §3
HL-60(TB) = assay: Cytotoxicity against human HL-60(TB) cells assessed as cell growth at 10^-5 M after 48 hrs by SRB assay; type: functional; conditions: HL-60, 48 h, read-out: Activity
In short: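 NCI 60-panel single-dose screen. Cells were grown in RPMI 1640 with 5% FBS and 2 mM L-glutamine, preincubated 24 h, then exposed to compound at 10^-5 M (from DMSO stock) for 48 h at 37 °C, 5% CO2. Settled suspension cells were TCA-fixed and SRB-stained, with absorbance read at 515 nm. The value is percent growth of treated versus untreated control cells.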

SF-539 = assay: Cytotoxicity against human SF539 cells assessed as cell growth at 10^-5 M after 48 hrs by SRB assay; type: functional; conditions: SF-539, 48 h, read-out: Activity; in short: as §3
HT-29 = assay: Cytotoxicity against human HT-29 cells assessed as cell growth at 10^-5 M after 48 hrs by SRB assay; type: functional; conditions: HT-29, 48 h, read-out: Activity; in short: as §2
NCI-H460 = assay: Cytotoxicity against human NCI-H460 cells assessed as cell growth at 10^-5 M after 48 hrs by SRB assay; type: functional; conditions: NCI-H460, 48 h, read-out: Activity; in short: as §3
Malme-3M = assay: Cytotoxicity against human MALME-3M cells assessed as cell growth at 10^-5 M after 48 hrs by SRB assay; type: functional; conditions: read-out: Activity; in short: as §2
COLO 205 = assay: Cytotoxicity against human COLO205 cells assessed as cell growth at 10^-5 M after 48 hrs by SRB assay; type: functional; conditions: COLO 205, 48 h, read-out: Activity; in short: as §2
MDA-MB-468 = assay: Cytotoxicity against human MDA-MB-468 cells assessed as cell growth at 10^-5 M after 48 hrs by SRB assay; type: functional; conditions: MDA-MB-468, 48 h, read-out: Activity; in short: as §3
SW-620 = assay: Cytotoxicity against human SW620 cells assessed as cell growth at 10^-5 M after 48 hrs by SRB assay; type: functional; conditions: SW-620, 48 h, read-out: Activity; in short: as §1
K562 = assay: Cytotoxicity against human K562 cells assessed as cell growth at 10^-5 M after 48 hrs by SRB assay; type: functional; conditions: K562, 48 h, read-out: Activity; in short: as §2
A498 = assay: Cytotoxicity against human A498 cells assessed as cell growth at 10^-5 M after 48 hrs by SRB assay; type: functional; conditions: A498, 48 h, read-out: Activity; in short: as §2
[3] = Cytotoxicity against human EKVX cells assessed as cell growth at 10^-5 M after 48 hrs by SRB assay; type: functional; conditions: read-out: Activity; in short: as §2

SMILES | growth at 10 µM (UO-31) | growth at 10 µM (HCT-15) | growth at 10 µM [1] | growth at 10 µM (786-0) | growth at 10 µM (MOLT-4) | growth at 10 µM (SN12C) | growth at 10 µM (HOP-62) | inhibition [2] | growth at 10 µM (SNB-75) | growth at 10 µM (OVCAR-4) | growth at 10 µM (T47D) | growth at 10 µM (ACHN) | growth at 10 µM (OVCAR-3) | growth at 10 µM (KM12) | growth at 10 µM (CCRF-CEM) | growth at 10 µM (SF-268) | growth at 10 µM (CAKI-1) | growth at 10 µM (MDA-MB-231) | growth at 10 µM (LOX IMVI) | growth at 10 µM (SK-OV-3) | also measured
CCOC(=O)/C(C#N)=C\Nc1ccc2ncnc(Nc3ccccc3Cl)c2c1 | 66.7% | 99% | 99.6% | 91.3% | 86.2% | 98.8% | 99.1% | 94% | 87.2% | 124% | 77.6% | 68.7% | 95.3% | 88.5% | 93.1% | 106% | 45% | 86.9% | 93% | 107% | growth at 10 µM (HL-60(TB)): 95.3%; growth at 10 µM (SF-539): 111%; growth at 10 µM (HT-29): 100%; growth at 10 µM (NCI-H460): 98.7%; growth at 10 µM (Malme-3M): 156%; growth at 10 µM (COLO 205): 110%; growth at 10 µM (MDA-MB-468): 34.7%; growth at 10 µM (SW-620): 116%; growth at 10 µM (K562): 88.6%; growth at 10 µM (A498): 63.7%; growth at 10 µM [3]: 39%
CCOC(=O)/C(C#N)=C\Nc1ccc2ncnc(Nc3ccc(Cl)cc3)c2c1 | 43% | 84.9% | 72% | 83.1% | 50.1% | 87% | 107% | 100% | 86.3% | 89% | 72.7% | 51.2% | 50.2% | 74% | 50.1% | 76.1% | 32.6% | 93.1% | 87.5% | 85% | growth at 10 µM (HL-60(TB)): 76.2%; growth at 10 µM (SF-539): 103%; growth at 10 µM (HT-29): 86.3%; growth at 10 µM (NCI-H460): 70%; growth at 10 µM (Malme-3M): 142%; growth at 10 µM (COLO 205): 102%; growth at 10 µM (MDA-MB-468): 26.6%; growth at 10 µM (SW-620): 97.3%; growth at 10 µM (K562): 61.4%; growth at 10 µM (A498): 53.1%; growth at 10 µM [3]: 20.6%
C#Cc1cccc(Nc2ncnc3ccc(N/C=C(\C#N)C(=O)OCC)cc23)c1 | 58.6% | 94.2% | 100% | 91.7% | 87.5% | 97.1% | 99.9% | 95% | 92.5% | 94% | 73.4% | 63.1% | 78.7% | 98.1% | 103% | 94.4% | 56.1% | 97.2% | 103% | 97% | growth at 10 µM (HL-60(TB)): 97.5%; growth at 10 µM (SF-539): 97.8%; growth at 10 µM (HT-29): 98%; growth at 10 µM (NCI-H460): 100%; growth at 10 µM (Malme-3M): 119%; growth at 10 µM (COLO 205): 104%; growth at 10 µM (MDA-MB-468): 40.4%; growth at 10 µM (SW-620): 105%; growth at 10 µM (K562): 96.4%; growth at 10 µM (A498): 82.5%; growth at 10 µM [3]: 31.9%
